Hits are enriched below; roughly 2.3% of the tested compounds scored in any of these assays.
TRPC4 block: TRPC4 (mouse) channel inhibition. Q9QUQ5. HEK293 TRPC4beta/mu-opioid, DAMGO-evoked Fluo4 calcium flux; stronger effect = lower value. B-score at 10 µM. actives 0.39% (n = 300,000). AID 2247;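 active means B-score over 3 SD under the library average, no early fluorescence shift, positive overall ratio signal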
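Assay system – HEK293 line stably carrying TRPC4beta and mu-opioid receptor · Doses – single dose · Detection – Fluo4 calcium-dye fluorescence, kinetic read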
TRPC6 act: activators of mouse TRPC6 channel; actives 0.13% (n = 310,000); HEK293-TRPC6 membrane potential dye fluorescence; stronger effect = higher value; B-score at 10 µM; AID 2550; Q61143;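 active means B-score of the integrated fluorescence ratio above library mean plus 3 SD, and starting fluorescence ratio within library mean plus 5 SD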;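 further: higher score means more depolarization so channel activation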
TRPC4 potent: TRPC4 (mouse) allosteric potentiation; HEK293 TRPC4beta/mu-opioid, DAMGO EC20, Fluo-4 Ca2+ flux; stronger effect = higher value; AID 2227; B-score at 10 µM; Q9QUQ5; actives 0.42% (n = 310,000);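 active means B-score of calcium response area above 5 SD of library B-scores, with initial fluorescence ratio within 5 SD of library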;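 further: B-score of integrated fluorescence ratio over time as area under calcium response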
TRPC4 agonist: activators of mouse TRPC4 channel. B-score at 10 µM. Q9QUQ5. HEK293 TRPC4beta/mu-opioid, Fluo4 calcium fluorescence; stronger effect = higher value. actives 0.49% (n = 310,000);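 active means B-score above 5 SD of library B-scores, and initial fluorescence ratio not above library mean plus 5 SD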;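 further: positive B-score marks a calcium rise read as TRPC4 activation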
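Technique: kinetic Fluo4 calcium fluorescence; Test system: TRPC4beta and mu-opioid receptor HEK293 stable cells; Measure: B-scored integrated calcium fluorescence ratio; Benchmarks: low control buffer alone, high control maximal DAMGO; Schedule: 45 min room-temperature Fluo4 loading, 110 s read.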
TRPC6 inh: inhibitors of mouse TRPC6 channel. Q61143. HEK293-TRPC6, membrane potential dye, ACh-evoked depolarization; stronger effect = lower value. B-score at 10 µM. actives 1.1% (n = 310,000). AID 2553;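 active means B-score under library mean minus 3 SD, initial fluorescence not abnormally high, positive integrated signal ratio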;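 further: B-score derived from integrated fluorescence ratio over the kinetic read; more negative B-score means stronger inhibition of depolarization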
Starred values were filed as active, the others as inactive; i = inactive; . = no result given.

SMILES	TRPC4 block	TRPC6 act	TRPC4 potent	TRPC4 agonist	TRPC6 inh
O=C1C=C(O)CC(c2ccc(Cl)c(Cl)c2)C1 (stereo unspecified)	i	i	11*	i	i
CC(C)NC(=O)c1ccc2c(c1)N(Cc1ccccc1)C(=O)C(C)(C)O2	i	i	i	i	i
CCCC(=O)N1CCc2cc(-c3nc(N)sc3C)ccc21	i	i	i	101*	i
CC1CCCCC12NC(=O)N(CC(=O)OCC(=O)c1ccc(OC(F)F)cc1OC(F)F)C2=O (stereo unspecified)	i	i	i	i	i
OC(CNCc1ccccc1C(F)(F)F)C(F)(F)F (stereo unspecified)	i	i	i	i	i
Cc1ccc2c(c1)N(C(=O)CCC(=O)NCc1ccccc1)CC(C)O2 (stereo unspecified)	i	i	i	i	i
COC(=O)c1ccccc1S(=O)(=O)N1CCC(C(=O)N(C)CCOc2ccccc2)CC1	i	i	i	i	i
CC1=C(C(=O)OC(C)C)C(c2cn(-c3ccccc3)nc2-c2cccs2)NC(=O)N1 (stereo unspecified)	i	i	13*	i	i
O=C(COC(=O)c1ccccc1C(=O)N1CCN(c2ccccc2)CC1)Nc1ccc(F)cc1	i	i	17*	i	i
c1ccc(-c2nc(NCc3cccnc3)c3ccccc3n2)cc1	-6*	i	i	i	i
COc1cccc(NC(=O)CCC(=O)N2CC(C)Oc3ccc(C)cc32)c1 (stereo unspecified)	-7*	i	i	i	i
CCOC(=O)c1c(NC(=O)CCNCc2ccco2)sc2c1CCC2	i	i	11*	i	i
Oc1c(CN2CCc3ccccc3C2)cc(Cl)c2cccnc12	i	i	i	69*	i
Cc1ccsc1/C=C/C1=Cc2c(sc(NC(=O)CSc3n[nH]c(N)n3)c2C#N)C(C)(C)C1	i	i	90*	i	i
CC(C)(C)NC(=O)N1c2ccccc2Sc2ccccc21	i	i	i	i	i
O=c1ccc(-c2nc3cc(Cl)ccc3n2Cc2ccccc2)c[nH]1	i	i	10*	i	i
COC(=O)c1ccc2c(c1)N(Cc1nc(-c3ccc(Cl)cc3)oc1C)C(=O)C1CCCN21 (stereo unspecified)	i	i	i	i	i
O=C(CN(c1ccc(F)cc1)S(=O)(=O)c1ccccc1)NC1CCCCCC1	i	i	i	i	i
Cc1ccc(OCc2cc(C(=O)N(C)CCc3ccccn3)no2)cn1	i	i	i	81*	i
O=C(N/N=C/c1sc2ccccc2c1O)c1ccccc1	i	i	i	i	i
COCCCNc1nc2cc(OC)c(OC)cc2c2nc(-c3ccccc3)nn12	i	i	i	i	i
CCCN1C(=O)c2[nH]nc(-c3cc(Cl)c(C)cc3O)c2C1c1ccc(O)c(OC)c1 (stereo unspecified)	i	i	11*	i	i
COc1cc(NC(=O)CSc2nc(C3CC3)nc3ccccc23)cc(OC)c1	i	i	i	i	i
Cc1ccc(-c2c(C(=O)N/N=C/c3ccc(OC(C)C)cc3)nnn2-c2nonc2N)cc1	i	i	18*	i	i
CC1(C)CC(NCCN2CCN(C3=CC(=C(C#N)C#N)CC(C)(C)C3)CC2)=CC(=C(C#N)C#N)C1	.	i	i	55*	i
SMILES	TRPC4 block	TRPC6 act	TRPC4 potent	TRPC4 agonist	TRPC6 inh
COc1ccc(CCN=C(N)Nc2nc(C)cc(C)n2)cc1	-6*	i	i	i	i
Cc1ccc(-n2nc(-c3cccs3)cc2C(=O)NCC2CCCO2)c(C)c1 (stereo unspecified)	-7*	i	i	55*	i
C[C@@H]1CN(C(=O)c2nc3ccc(Cl)cn3c2CNCC[C@@H]2C[C@@H]3C=C[C@H]2C3)C[C@H](C)O1	i	i	i	i	i
COc1ccc2sc(N(CCCN(C)C)C(=O)c3ccc(S(=O)(=O)N(C)Cc4ccccc4)cc3)nc2c1	i	i	i	i	i
CC(=O)Nc1ccc(NS(=O)(=O)c2ccccc2)cc1	i	i	i	i	i
CCCCN(C)CCNC(=O)c1cc(-c2cccnc2)nc2ccc(S(=O)(=O)N3CCC(C)CC3)cc12	i	i	i	57*	i
O=C(Nc1ccc(Oc2ccccc2)nc1)C1CCN(Cc2ccccc2)CC1	-6*	i	i	i	i
c1ccc(C2(CN3CCNC[C@H]3Cc3cccc4ccccc34)CC2)cc1	i	i	i	84*	i
c1ccc(CCNc2nc(-c3ccccn3)nc3ccccc23)cc1	-6*	i	i	i	i
CCn1c(SCC(=O)NCc2ccccc2)nc2c(c1=O)SC(C)C2 (stereo unspecified)	i	i	i	i	i
CCOC(=O)C1(CCOc2ccccc2)CCN(Cc2ccc(-n3cccn3)cc2)CC1	-7*	i	i	i	i
CCN1C(=O)[C@@H]2[C@@H](c3ccc(-c4ccc(Cl)c(Cl)c4)c(OC)c3)N3CCCC[C@@]3(C(=O)OC)[C@@H]2C1=O	i	i	i	i	i
CCN(CC)CCNC(=O)c1cc2cc3ccc(OC)cc3nc2o1	i	i	i	i	i
CCOC(=O)c1ccc(COc2ccc(C(C)C)cc2)o1	i	i	i	i	i
Cn1c(=O)c(C=Nc2ccccc2)c(O)c2ccccc21	i	i	i	i	i
OCC1CCN(Cc2cn(Cc3ccccc3)nc2-c2cc3ccccc3o2)CC1	i	i	i	56*	i
Oc1ccc(/C=N/Nc2cc(N3CCOCC3)nc(N3CCOCC3)n2)cc1O	i	i	i	i	i
OCC1(Cc2ccccc2)CCCN(Cc2cnn(-c3ccccc3)c2)C1 (stereo unspecified)	-7*	i	i	i	i
O=C(O)c1ccc(S(=O)(=O)NCC2CCCCC2)cc1	i	i	i	i	i
COc1ccc(C(CNC(=O)C2CC2)N(C)C)cc1 (stereo unspecified)	i	i	i	i	i
O=C(Cn1ncc2c(=O)oc3ccccc3c21)NC1CC1	i	i	i	i	i
O=c1c(Cc2ccccc2)c(O)ccn1CCc1cnc[nH]1	i	i	i	129*	i
CN(C)C(CNC(=O)C1CC(=O)N(Cc2ccccc2)C1)c1ccccc1 (stereo unspecified)	i	i	i	72*	i
COc1ccc(NC(=O)C(=O)c2cn(CC(=O)N3CCOCC3)c3ccccc23)cc1OC	i	i	i	i	i
Cc1ccc(/C=C(\C#N)C(=O)NCC2CCCO2)o1 (stereo unspecified)	i	i	i	55*	i

Bioassay records from PubChem BioAssay.
